Laboratory results published in ChEMBL document CHEMBL2331333, “Synthesis, biological evaluation of new oxazolidino-sulfonamides as potential antimicrobial agents” (2013).
Values after ≈ are worked out from the molar mass of the structure shown. Active and inactive are the calls of the source. The calls are words filed in the database; no cut-off is given here.

Legend:
Pseudomonas aeruginosa [1] = assay: Antibacterial activity against Pseudomonas aeruginosa MTCC 2453 after 24 hrs by agar dilution method; format: functional; settings: MTCC 2453, 24 h
Candida albicans [2] = assay: Antifungal activity against Candida albicans MTCC 3017 after 48 hrs by agar dilution method; format: functional; settings: MTCC 3017, 48 h
Method in brief: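 Same disk/dilution format as the antibacterial assay, on potato dextrose agar (39 g/L). Compounds were from DMSO stock, loaded at 1 to 80 per disk, in triplicate. Plates were incubated at 28 ± 2 °C for 48 h. MIC was the lowest amount that arrested growth. Equivalent DMSO served as solvent control.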

Escherichia coli = assay: Antibacterial activity against Escherichia coli MTCC 739 at 80 ug/ml after 24 hrs by agar dilution method; format: functional, organism-based
Bacillus subtilis [3] = assay: Antibacterial activity against Bacillus subtilis MTCC 121 after 24 hrs by agar dilution method; format: functional; settings: MTCC 121, 24 h
Staphylococcus aureus [4] = assay: Antibacterial activity against Staphylococcus aureus MTCC 96 after 24 hrs by agar dilution method; format: functional; settings: MTCC 96, 24 h
Staphylococcus [5] = assay: Antibacterial activity against Staphylococcus MLS-16 MTCC 2940 after 24 hrs by agar dilution method; format: functional; settings: MLS-16 MTCC 2940, 24 h
Micrococcus luteus [6] = assay: Antibacterial activity against Micrococcus luteus MTCC 2470 at 80 ug/ml after 24 hrs by agar dilution method; format: functional, organism-based
Raoultella planticola = assay: Antibacterial activity against Klebsiella planticola MTCC 530 at 80 ug/ml after 24 hrs by agar dilution method; format: functional, organism-based
[7] = test system: Mycobacterium tuberculosis; assay: Antibacterial activity against Mycobacterium tuberculosis H37Rv at 32 ug/ml […] by agar dilution method; format: functional, organism-based
Micrococcus luteus [8] = assay: Antibacterial activity against Micrococcus luteus MTCC 2470 after 24 hrs by agar dilution method; format: functional; settings: MTCC 2470, 24 h
Micrococcus luteus [9] = assay: Antibacterial activity against Micrococcus luteus MTCC 2470 at 20 ug/ml after 24 hrs by disk diffusion method; format: functional; settings: MTCC 2470, 24 h, read-out: IZ
Staphylococcus [10] = assay: Antibacterial activity against Staphylococcus MLS-16 MTCC 2940 at 20 ug/ml after 24 hrs by disk diffusion method; format: functional; settings: MLS-16 MTCC 2940, 24 h, read-out: IZ
Bacillus subtilis [11] = assay: Antibacterial activity against Bacillus subtilis MTCC 121 at 20 ug/ml after 24 hrs by disk diffusion method; format: functional; settings: MTCC 121, 24 h, read-out: IZ
Staphylococcus aureus [12] = assay: Antibacterial activity against Staphylococcus aureus MTCC 96 at 20 ug/ml after 24 hrs by disk diffusion method; format: functional; settings: MTCC 96, 24 h, read-out: IZ
Pseudomonas aeruginosa [13] = assay: Antibacterial activity against Pseudomonas aeruginosa MTCC 2453 at 20 ug/ml after 24 hrs by disk diffusion method; format: functional; settings: MTCC 2453, 24 h, read-out: IZ
Candida albicans [14] = assay: Antifungal activity against Candida albicans MTCC 3017 at 20 ug/ml after 24 hrs by disk diffusion method; format: functional; settings: MTCC 3017, 24 h, read-out: IZ
Pseudomonas aeruginosa [15] = assay: Antibacterial activity against Pseudomonas aeruginosa MTCC 2453 at 80 ug/ml after 24 hrs by agar dilution method; format: functional, organism-based

Compound | MIC (Pseudomonas aeruginosa [1]) | MIC (Candida albicans [2]) | Activity (Escherichia coli) | MIC (Bacillus subtilis [3]) | MIC (Staphylococcus aureus [4]) | MIC (Staphylococcus [5]) | Activity (Micrococcus luteus [6]) | Activity (Raoultella planticola) | Activity [7] | MIC (Micrococcus luteus [8]) | zone of inhibition at 20 µg/mL (Micrococcus luteus [9]) | zone of inhibition at 20 µg/mL (Staphylococcus [10]) | zone of inhibition at 20 µg/mL (Bacillus subtilis [11]) | zone of inhibition at 20 µg/mL (Staphylococcus aureus [12]) | zone of inhibition at 20 µg/mL (Pseudomonas aeruginosa [13]) | zone of inhibition at 20 µg/mL (Candida albicans [14]) | Activity (Pseudomonas aeruginosa [15])
CC(=O)Nc1nc(C)c(S(=O)(=O)NC[C@H]2CN(c3ccc(N4CCSCC4)c(F)c3)C(=O)O2)s1 | 8 µg/mL (≈ 15.1 µM) | 8 µg/mL (≈ 15.1 µM) | inactive | 10 µg/mL (≈ 18.9 µM) | 8 µg/mL (≈ 15.1 µM) | 8 µg/mL (≈ 15.1 µM) | inactive | inactive | – | – | – | – | – | – | – | – | –
O=C1O[C@@H](CNS(=O)(=O)c2ccc(F)c(F)c2)CN1c1ccc(N2CCOCC2)c(F)c1 | 10 µg/mL (≈ 21.2 µM) | 10 µg/mL (≈ 21.2 µM) | – | 10 µg/mL (≈ 21.2 µM) | – | 10 µg/mL (≈ 21.2 µM) | inactive | – | inactive | – | – | – | – | – | – | – | –
O=C1O[C@@H](CNS(=O)(=O)c2ccc(C(F)(F)F)cc2)CN1c1ccc(N2CCOCC2)c(F)c1 | 8 µg/mL (≈ 15.9 µM) | 20 µg/mL (≈ 39.7 µM) | inactive | 8 µg/mL (≈ 15.9 µM) | 10 µg/mL (≈ 19.9 µM) | 10 µg/mL (≈ 19.9 µM) | – | inactive | inactive | 8 µg/mL (≈ 15.9 µM) | – | – | – | – | – | – | –
O=C1O[C@@H](CNS(=O)(=O)c2ccc(C(F)(F)F)cc2)CN1c1ccc(N2CCNCC2)c(F)c1 | 8 µg/mL (≈ 15.9 µM) | 10 µg/mL (≈ 19.9 µM) | inactive | 8 µg/mL (≈ 15.9 µM) | 6 µg/mL (≈ 11.9 µM) | 6 µg/mL (≈ 11.9 µM) | – | inactive | – | 8 µg/mL (≈ 15.9 µM) | 13 mm | 15 mm | 16 mm | 17 mm | 16 mm | 15 mm | –
O=C1O[C@@H](CNS(=O)(=O)c2cccc3cccnc23)CN1c1ccc(N2CCSCC2)c(F)c1 | 8 µg/mL (≈ 15.9 µM) | 8 µg/mL (≈ 15.9 µM) | inactive | 8 µg/mL (≈ 15.9 µM) | 6 µg/mL (≈ 11.9 µM) | 6 µg/mL (≈ 11.9 µM) | inactive | inactive | inactive | – | – | – | – | – | – | – | –
O=C1O[C@@H](CNS(=O)(=O)c2ccc(F)cc2)CN1c1ccc(N2CCNCC2)c(F)c1 | 4 µg/mL (≈ 8.84 µM) | 8 µg/mL (≈ 17.7 µM) | inactive | 10 µg/mL (≈ 22.1 µM) | 8 µg/mL (≈ 17.7 µM) | 8 µg/mL (≈ 17.7 µM) | – | inactive | – | 4 µg/mL (≈ 8.84 µM) | 14 mm | 17 mm | 20 mm | 17 mm | 18 mm | 16 mm | –
O=C1O[C@@H](CNS(=O)(=O)c2cccc(Cl)c2)CN1c1ccc(N2CCOCC2)c(F)c1 | – | 8 µg/mL (≈ 17 µM) | inactive | 6 µg/mL (≈ 12.8 µM) | 6 µg/mL (≈ 12.8 µM) | 6 µg/mL (≈ 12.8 µM) | – | inactive | inactive | 8 µg/mL (≈ 17 µM) | – | – | – | – | – | – | inactive
O=C1O[C@@H](CNS(=O)(=O)c2cc(S(=O)(=O)c3ccccc3)cs2)CN1c1ccc(N2CCSCC2)c(F)c1 | 8 µg/mL (≈ 13.4 µM) | 8 µg/mL (≈ 13.4 µM) | inactive | 8 µg/mL (≈ 13.4 µM) | 6 µg/mL (≈ 10 µM) | 6 µg/mL (≈ 10 µM) | inactive | inactive | inactive | – | – | – | – | – | – | – | –
OC(Cn1cncn1)(Cn1cncn1)c1ccc(F)cc1F [FLUCONAZOLE] | – | 1 µg/mL (≈ 3.27 µM) | – | – | – | – | – | – | – | – | – | – | – | – | – | 20 mm | –
CC(C)(C)OC(=O)N1CCN(c2ccc(N3C[C@H](CNS(=O)(=O)c4ccc(F)cc4)OC3=O)cc2F)CC1 | 20 µg/mL (≈ 36.2 µM) | 10 µg/mL (≈ 18.1 µM) | inactive | 20 µg/mL (≈ 36.2 µM) | 10 µg/mL (≈ 18.1 µM) | 10 µg/mL (≈ 18.1 µM) | – | inactive | inactive | 10 µg/mL (≈ 18.1 µM) | – | – | – | – | – | – | –
CC(=O)Nc1nc(C)c(S(=O)(=O)NC[C@H]2CN(c3ccc(N4CCOCC4)c(F)c3)C(=O)O2)s1 | 8 µg/mL (≈ 15.6 µM) | 20 µg/mL (≈ 38.9 µM) | inactive | 8 µg/mL (≈ 15.6 µM) | 20 µg/mL (≈ 38.9 µM) | 20 µg/mL (≈ 38.9 µM) | inactive | inactive | – | – | – | – | – | – | – | – | –
CC(=O)c1ccc(S(=O)(=O)NC[C@H]2CN(c3ccc(N4CCOCC4)c(F)c3)C(=O)O2)cc1 | – | 6 µg/mL (≈ 12.6 µM) | inactive | 6 µg/mL (≈ 12.6 µM) | 6 µg/mL (≈ 12.6 µM) | 6 µg/mL (≈ 12.6 µM) | – | inactive | inactive | 6 µg/mL (≈ 12.6 µM) | – | – | – | – | – | – | inactive
